# Reference: ChEMBL document CHEMBL3872208, “Synthesis and pharmacological characterization of novel N-(trans-4-(2-(4-(benzo[d]isothiazol-3-yl)piperazin-1-yl)ethyl)cyclohexyl)amides as potential multireceptor atypical antipsychotics” (Eur J Med Chem, 2016)
# Active and inactive are the calls of the source. The calls are words filed in the database; no cut-off is given here.
# Molecular target: D(2) dopamine receptor (Homo sapiens, UniProt P14416)
# Test: Displacement of [3H]spiperone from recombinant human D2L receptor expressed in CHO cell membranes after 60 mins by scintillation counting method
# Sequence of D(2) dopamine receptor (P14416 whole entry): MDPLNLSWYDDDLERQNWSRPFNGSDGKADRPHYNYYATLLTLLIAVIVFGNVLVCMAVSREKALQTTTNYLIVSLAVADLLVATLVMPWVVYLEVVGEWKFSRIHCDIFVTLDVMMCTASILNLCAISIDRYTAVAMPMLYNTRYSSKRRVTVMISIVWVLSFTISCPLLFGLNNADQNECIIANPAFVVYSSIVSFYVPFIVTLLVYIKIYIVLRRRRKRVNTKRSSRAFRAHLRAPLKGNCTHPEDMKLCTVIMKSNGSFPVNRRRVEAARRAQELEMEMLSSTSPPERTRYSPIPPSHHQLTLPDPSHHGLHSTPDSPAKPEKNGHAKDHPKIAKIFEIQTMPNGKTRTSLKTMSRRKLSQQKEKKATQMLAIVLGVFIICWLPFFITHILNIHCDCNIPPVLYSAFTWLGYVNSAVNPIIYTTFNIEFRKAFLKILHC
row,SMILES,Ki [nM]
1,O=C(NC[C@H]1CC[C@H](CN2CCN(c3nsc4ccccc34)CC2)CC1)c1ccco1,8.9
2,O=C(N[C@H]1CC[C@H](CCN2CCN(c3nsc4ccccc34)CC2)CC1)c1cccs1,0.19
3,O=C(N[C@H]1CC[C@H](CCN2CCN(c3nsc4cc([N+](=O)[O-])ccc34)CC2)CC1)c1ccco1,26
4,CCCS(=O)(=O)N[C@H]1CC[C@H](CCN2CCN(c3nsc4ccccc34)CC2)CC1,1.9
5,O=C(c1ccco1)N1CCC(CCN2CCN(c3nsc4ccccc34)CC2)CC1,15
6,N[C@H]1CC[C@H](CCN2CCN(c3nsc4ccccc34)CC2)CC1,4.6
7,CC(=O)N[C@H]1CC[C@H](CCN2CCN(c3nsc4ccccc34)CC2)CC1,25
8,O=C(NCc1ccccc1)N[C@H]1CC[C@H](CCN2CCN(c3nsc4ccccc34)CC2)CC1,1.4
9,CCCC(=O)N[C@H]1CC[C@H](CCN2CCN(c3nsc4ccccc34)CC2)CC1,2.8

# Further lines, results first:
row,Ki [nM],SMILES
1,0.63,O=C(Nc1ccccc1)N[C@H]1CC[C@H](CCN2CCN(c3nsc4ccccc34)CC2)CC1
2,1.7,O=C(N[C@H]1CC[C@H](CCN2CCN(c3nsc4ccccc34)CC2)CC1)C(F)(F)F
3,0.94,O=C(N[C@H]1CC[C@H](CCN2CCN(c3nsc4ccccc34)CC2)CC1)C1CCCCC1
4,0.42,Cc1ccc(S(=O)(=O)N[C@H]2CC[C@H](CCN3CCN(c4nsc5ccccc45)CC3)CC2)cc1
5,0.3,CN([C@H]1CC[C@H](CCN2CCN(c3nsc4ccccc34)CC2)CC1)S(=O)(=O)c1cccs1
6,0.35,O=S(=O)(N[C@H]1CC[C@H](CCN2CCN(c3nsc4ccccc34)CC2)CC1)c1cccnc1
7,0.85,O=C(N[C@H]1CC[C@H](CCN2CCN(c3nsc4ccccc34)CC2)CC1)C1CC1
8,0.51,CCN(C)C(=O)N[C@H]1CC[C@H](CCN2CCN(c3nsc4ccccc34)CC2)CC1

# Molecular target: D(3) dopamine receptor (Homo sapiens, UniProt P35462)
# Test: Displacement of [3H]methyl-spiperone from recombinant human D3 receptor expressed in CHO cell membranes after 60 mins by scintillation counting method
# Sequence of D(3) dopamine receptor (P35462 whole entry): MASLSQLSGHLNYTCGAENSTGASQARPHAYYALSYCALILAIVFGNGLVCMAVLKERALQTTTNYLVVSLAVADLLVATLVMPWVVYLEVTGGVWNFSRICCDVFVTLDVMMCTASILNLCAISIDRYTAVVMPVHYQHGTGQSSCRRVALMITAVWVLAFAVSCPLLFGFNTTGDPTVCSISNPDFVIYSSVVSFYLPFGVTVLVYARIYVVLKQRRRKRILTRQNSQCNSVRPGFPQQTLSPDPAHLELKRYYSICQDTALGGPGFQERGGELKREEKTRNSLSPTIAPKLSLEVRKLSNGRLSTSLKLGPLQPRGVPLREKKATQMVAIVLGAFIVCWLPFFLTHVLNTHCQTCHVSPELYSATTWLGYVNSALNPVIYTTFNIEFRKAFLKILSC
row,SMILES,Ki [nM]
1,O=C(NC[C@H]1CC[C@H](CN2CCN(c3nsc4ccccc34)CC2)CC1)c1ccco1,1
2,O=C(N[C@H]1CC[C@H](CCN2CCN(c3nsc4ccccc34)CC2)CC1)c1cccs1,0.056
3,O=C(N[C@H]1CC[C@H](CCN2CCN(c3nsc4cc([N+](=O)[O-])ccc34)CC2)CC1)c1ccco1,0.24
4,CCCS(=O)(=O)N[C@H]1CC[C@H](CCN2CCN(c3nsc4ccccc34)CC2)CC1,0.22
5,O=C(c1ccco1)N1CCC(CCN2CCN(c3nsc4ccccc34)CC2)CC1,7.3
6,N[C@H]1CC[C@H](CCN2CCN(c3nsc4ccccc34)CC2)CC1,9.6
7,CC(=O)N[C@H]1CC[C@H](CCN2CCN(c3nsc4ccccc34)CC2)CC1,0.16
8,O=C(NCc1ccccc1)N[C@H]1CC[C@H](CCN2CCN(c3nsc4ccccc34)CC2)CC1,0.18
9,CCCC(=O)N[C@H]1CC[C@H](CCN2CCN(c3nsc4ccccc34)CC2)CC1,0.14

# The next lines start with the values.
row,Ki [nM],SMILES
1,0.043,O=C(Nc1ccccc1)N[C@H]1CC[C@H](CCN2CCN(c3nsc4ccccc34)CC2)CC1
2,0.27,O=C(N[C@H]1CC[C@H](CCN2CCN(c3nsc4ccccc34)CC2)CC1)C(F)(F)F
3,0.19,O=C(N[C@H]1CC[C@H](CCN2CCN(c3nsc4ccccc34)CC2)CC1)C1CCCCC1
4,0.062,Cc1ccc(S(=O)(=O)N[C@H]2CC[C@H](CCN3CCN(c4nsc5ccccc45)CC3)CC2)cc1
5,0.046,CN([C@H]1CC[C@H](CCN2CCN(c3nsc4ccccc34)CC2)CC1)S(=O)(=O)c1cccs1
6,0.058,O=S(=O)(N[C@H]1CC[C@H](CCN2CCN(c3nsc4ccccc34)CC2)CC1)c1cccnc1
7,0.21,O=C(N[C@H]1CC[C@H](CCN2CCN(c3nsc4ccccc34)CC2)CC1)C1CC1
8,0.78,CCN(C)C(=O)N[C@H]1CC[C@H](CCN2CCN(c3nsc4ccccc34)CC2)CC1

# System: CHO
# Test: Selectivity ratio of Ki for displacement of [3H]spiperone from recombinant human D2L receptor expressed in CHO cell membranes to Ki for displacement of [3H]methyl-spiperone from recombinant human D3 receptor expressed in CHO cell membranes
# How it was run: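 D2L binding: CHO membranes (16 µg protein) with 0.3 nM [3H]methyl-spiperone in 50 mM Tris-HCl pH 7.4, 120 mM NaCl, 10 mM MgCl2, 1 mM EDTA, with butaclamol for nonspecific binding. D3 binding: membranes (8 µg) with 0.3 nM [3H]methyl-spiperone in the same Tris buffer with 5 mM KCl, 5 mM MgCl2, 5 mM EDTA, with (+)butaclamol for nonspecific binding. Both run 60 min at 22 °C, then GF/B filtration. Ki by Cheng–Prusoff; ratio is D2 Ki/D3 Ki.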
row,SMILES,Ratio Ki
1,O=C(NC[C@H]1CC[C@H](CN2CCN(c3nsc4ccccc34)CC2)CC1)c1ccco1,8.9
2,O=C(N[C@H]1CC[C@H](CCN2CCN(c3nsc4ccccc34)CC2)CC1)c1cccs1,3.4
3,O=C(N[C@H]1CC[C@H](CCN2CCN(c3nsc4cc([N+](=O)[O-])ccc34)CC2)CC1)c1ccco1,108
4,CCCS(=O)(=O)N[C@H]1CC[C@H](CCN2CCN(c3nsc4ccccc34)CC2)CC1,8.64
5,O=C(Nc1ccccc1)N[C@H]1CC[C@H](CCN2CCN(c3nsc4ccccc34)CC2)CC1,14.7
6,O=C(N[C@H]1CC[C@H](CCN2CCN(c3nsc4ccccc34)CC2)CC1)C(F)(F)F,6.3
7,O=C(c1ccco1)N1CCC(CCN2CCN(c3nsc4ccccc34)CC2)CC1,2.2
8,O=C(N[C@H]1CC[C@H](CCN2CCN(c3nsc4ccccc34)CC2)CC1)C1CCCCC1,4.95
9,Cc1ccc(S(=O)(=O)N[C@H]2CC[C@H](CCN3CCN(c4nsc5ccccc45)CC3)CC2)cc1,6.77
10,N[C@H]1CC[C@H](CCN2CCN(c3nsc4ccccc34)CC2)CC1,0.48
11,CN([C@H]1CC[C@H](CCN2CCN(c3nsc4ccccc34)CC2)CC1)S(=O)(=O)c1cccs1,6.52
12,CC(=O)N[C@H]1CC[C@H](CCN2CCN(c3nsc4ccccc34)CC2)CC1,156
13,O=C(NCc1ccccc1)N[C@H]1CC[C@H](CCN2CCN(c3nsc4ccccc34)CC2)CC1,7.78
14,O=S(=O)(N[C@H]1CC[C@H](CCN2CCN(c3nsc4ccccc34)CC2)CC1)c1cccnc1,6.03
15,O=C(N[C@H]1CC[C@H](CCN2CCN(c3nsc4ccccc34)CC2)CC1)C1CC1,4.05
16,CCCC(=O)N[C@H]1CC[C@H](CCN2CCN(c3nsc4ccccc34)CC2)CC1,20
17,CCN(C)C(=O)N[C@H]1CC[C@H](CCN2CCN(c3nsc4ccccc34)CC2)CC1,0.65

# Molecular target: T1, 5-hydroxytryptamine receptor 1A (Homo sapiens, UniProt P08908)
# T1 sequence (P08908 whole entry): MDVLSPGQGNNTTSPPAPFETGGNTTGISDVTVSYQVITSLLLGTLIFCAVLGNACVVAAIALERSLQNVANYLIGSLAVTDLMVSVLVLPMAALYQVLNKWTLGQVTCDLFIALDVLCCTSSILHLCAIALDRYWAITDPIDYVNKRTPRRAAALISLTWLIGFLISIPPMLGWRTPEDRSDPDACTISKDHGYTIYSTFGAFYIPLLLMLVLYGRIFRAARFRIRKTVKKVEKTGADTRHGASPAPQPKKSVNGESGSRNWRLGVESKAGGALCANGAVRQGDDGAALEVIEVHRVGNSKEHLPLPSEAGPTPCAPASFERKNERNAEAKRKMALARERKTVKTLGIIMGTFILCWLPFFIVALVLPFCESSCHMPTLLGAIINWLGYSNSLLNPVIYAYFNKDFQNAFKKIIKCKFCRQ
# Test: Displacement of [3H]8-OH-DPAT from recombinant human 5-HT1A receptor expressed in HEK293 cell membranes after 60 mins by scintillation counting method
row,SMILES,Ki [nM]
1,O=C(NC[C@H]1CC[C@H](CN2CCN(c3nsc4ccccc34)CC2)CC1)c1ccco1,5.3
2,O=C(N[C@H]1CC[C@H](CCN2CCN(c3nsc4ccccc34)CC2)CC1)c1cccs1,1.1
3,O=C(N[C@H]1CC[C@H](CCN2CCN(c3nsc4cc([N+](=O)[O-])ccc34)CC2)CC1)c1ccco1,39
4,CCCS(=O)(=O)N[C@H]1CC[C@H](CCN2CCN(c3nsc4ccccc34)CC2)CC1,1.1
5,O=C(c1ccco1)N1CCC(CCN2CCN(c3nsc4ccccc34)CC2)CC1,0.72
6,N[C@H]1CC[C@H](CCN2CCN(c3nsc4ccccc34)CC2)CC1,7.2
7,CC(=O)N[C@H]1CC[C@H](CCN2CCN(c3nsc4ccccc34)CC2)CC1,0.69
8,O=C(NCc1ccccc1)N[C@H]1CC[C@H](CCN2CCN(c3nsc4ccccc34)CC2)CC1,5.3
9,CCCC(=O)N[C@H]1CC[C@H](CCN2CCN(c3nsc4ccccc34)CC2)CC1,2.1

# Results, then the molecule that gave them:
row,Ki [nM],SMILES
1,1.4,O=C(Nc1ccccc1)N[C@H]1CC[C@H](CCN2CCN(c3nsc4ccccc34)CC2)CC1
2,1.1,O=C(N[C@H]1CC[C@H](CCN2CCN(c3nsc4ccccc34)CC2)CC1)C(F)(F)F
3,5.6,O=C(N[C@H]1CC[C@H](CCN2CCN(c3nsc4ccccc34)CC2)CC1)C1CCCCC1
4,3.9,Cc1ccc(S(=O)(=O)N[C@H]2CC[C@H](CCN3CCN(c4nsc5ccccc45)CC3)CC2)cc1
5,2.9,CN([C@H]1CC[C@H](CCN2CCN(c3nsc4ccccc34)CC2)CC1)S(=O)(=O)c1cccs1
6,11,O=S(=O)(N[C@H]1CC[C@H](CCN2CCN(c3nsc4ccccc34)CC2)CC1)c1cccnc1
7,0.92,O=C(N[C@H]1CC[C@H](CCN2CCN(c3nsc4ccccc34)CC2)CC1)C1CC1
8,1.4,CCN(C)C(=O)N[C@H]1CC[C@H](CCN2CCN(c3nsc4ccccc34)CC2)CC1

# Molecular target: 5-hydroxytryptamine receptor 2A (Homo sapiens, UniProt P28223)
# Test: Displacement of [3H]ketanserin from recombinant human 5-HT2A receptor expressed in HEK293 cell membranes after 60 mins by scintillation counting method
# Sequence of 5-hydroxytryptamine receptor 2A (P28223 whole entry): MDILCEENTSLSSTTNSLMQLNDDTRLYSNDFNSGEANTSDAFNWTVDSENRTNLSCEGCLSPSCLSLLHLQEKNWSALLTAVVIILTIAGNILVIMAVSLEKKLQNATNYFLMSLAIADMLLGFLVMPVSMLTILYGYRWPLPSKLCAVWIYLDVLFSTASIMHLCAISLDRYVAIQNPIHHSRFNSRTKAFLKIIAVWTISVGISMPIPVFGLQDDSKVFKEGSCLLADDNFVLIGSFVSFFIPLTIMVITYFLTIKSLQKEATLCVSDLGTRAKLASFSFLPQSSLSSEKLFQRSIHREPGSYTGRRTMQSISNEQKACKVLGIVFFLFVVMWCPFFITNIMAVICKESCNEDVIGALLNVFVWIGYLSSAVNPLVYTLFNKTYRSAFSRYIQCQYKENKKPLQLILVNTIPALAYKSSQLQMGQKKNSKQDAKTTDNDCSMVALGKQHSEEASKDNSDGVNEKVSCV
row,SMILES,Ki [nM]
1,O=C(NC[C@H]1CC[C@H](CN2CCN(c3nsc4ccccc34)CC2)CC1)c1ccco1,16
2,O=C(N[C@H]1CC[C@H](CCN2CCN(c3nsc4ccccc34)CC2)CC1)c1cccs1,0.15
3,O=C(N[C@H]1CC[C@H](CCN2CCN(c3nsc4cc([N+](=O)[O-])ccc34)CC2)CC1)c1ccco1,1.8
4,CCCS(=O)(=O)N[C@H]1CC[C@H](CCN2CCN(c3nsc4ccccc34)CC2)CC1,0.34
5,O=C(c1ccco1)N1CCC(CCN2CCN(c3nsc4ccccc34)CC2)CC1,2.2
6,N[C@H]1CC[C@H](CCN2CCN(c3nsc4ccccc34)CC2)CC1,0.21
7,CC(=O)N[C@H]1CC[C@H](CCN2CCN(c3nsc4ccccc34)CC2)CC1,5.8
8,O=C(NCc1ccccc1)N[C@H]1CC[C@H](CCN2CCN(c3nsc4ccccc34)CC2)CC1,0.91
9,CCCC(=O)N[C@H]1CC[C@H](CCN2CCN(c3nsc4ccccc34)CC2)CC1,0.87

# The next lines start with the values.
row,Ki [nM],SMILES
1,0.21,O=C(Nc1ccccc1)N[C@H]1CC[C@H](CCN2CCN(c3nsc4ccccc34)CC2)CC1
2,0.63,O=C(N[C@H]1CC[C@H](CCN2CCN(c3nsc4ccccc34)CC2)CC1)C(F)(F)F
3,0.36,O=C(N[C@H]1CC[C@H](CCN2CCN(c3nsc4ccccc34)CC2)CC1)C1CCCCC1
4,0.26,Cc1ccc(S(=O)(=O)N[C@H]2CC[C@H](CCN3CCN(c4nsc5ccccc45)CC3)CC2)cc1
5,1.2,CN([C@H]1CC[C@H](CCN2CCN(c3nsc4ccccc34)CC2)CC1)S(=O)(=O)c1cccs1
6,8.1,O=S(=O)(N[C@H]1CC[C@H](CCN2CCN(c3nsc4ccccc34)CC2)CC1)c1cccnc1
7,0.35,O=C(N[C@H]1CC[C@H](CCN2CCN(c3nsc4ccccc34)CC2)CC1)C1CC1
8,0.5,CCN(C)C(=O)N[C@H]1CC[C@H](CCN2CCN(c3nsc4ccccc34)CC2)CC1

# System: Rattus norvegicus
# Test: Antipsychotic activity in Sprague-Dawley rat assessed as inhibition of conditioned avoidance behavior at 1.0 to 2.0 mg/kg, ip administered as single dose measured after 1 hr
# Format: functional, organism-based
# How it was run: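 Male SD rats (150–180 g, 6 per group) trained in automated shuttle-boxes; only rats exceeding 80% avoidance were used. Single i.p. dose of 1.0 or 2.0 mg/kg given 1 h before a 20-trial session. Read-out is percentage of avoidance (mean ± SEM, n = 6), compared with the vehicle group.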
row,SMILES,inhibition
1,O=C(Nc1ccccc1)N[C@H]1CC[C@H](CCN2CCN(c3nsc4ccccc34)CC2)CC1,Active
